proCasp3 act: activates human procaspase-3 | P42574 | AID 463141 | recombinant procaspase-3 D3A, Ac-DEVD-pNA absorbance 405 nm | activation, % at 8.5 µM | 330,000 tested, 0.11% active;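 active = activation above the mean of all tested compounds plus 3 SD, cut at about 21% in these data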
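Test system: Procaspase-3 D3A mutant, all three cleavage aspartates alanine | Dosing: Single dose, 8.5 µM nominal compound, 0.8% DMSO | Schedule: 1 h preincubation, 2 h reaction | Technique: 405 nm absorbance of p-nitroaniline, reads at 0 and 120 min | Repeats: One well per compound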
ARFGAP1 inhibitor: inhibits rat ARF GTPase activating protein 1; Q62848; Arfgap1-stimulated ARF1 GTP hydrolysis, GDP FP detection; AID 651572; inhibition, % at 16.5 µM; 360,000 tested, 0.26% active;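 active = inhibition above a per-plate limit, mean inhibition of low control wells plus 3 SD, cut at about 25% in these data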
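Replicates: Single well per compound | Assay system: Truncated rat Arfgap1 GAP domain | Control set: No-Arfgap1 wells (100%) versus DMSO full-reaction wells (0%) | Times: Enzyme reaction 120 min at 25 °C after 20 min preincubation | Reagent: Human ARF1(Δ1-17)-GTP substrate | Measured by: Tracer-displacement fluorescence polarization with EDTA stop, 620/688 nm | Measure: Percent inhibition of Arfgap1-stimulated GTP hydrolysis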
ASAP1 inh: blocks human ASAP1-stimulated Arf1 GTP hydrolysis; GDP FP detection; Q9ULH1; 360,000 tested, 0.19% active; inhibition, % at 16.5 µM; in the data active = inhibition above about 25%
procasp7 counter: counter-screen for procaspase-3 activators: activators of human procaspase-7; activation, % at 8.5 µM; recombinant procaspase-7, Ac-DEVD-pNA absorbance 405 nm; D23A/D198A/D206A triple mutant, cannot self-cleave; scale: DMSO 0, 5 µM enzyme 100; P55210; AID 463210; 330,000 tested, 0.093% active;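 active = percent activation above the screen-wide mean plus 3 SD, cut at about 25% in these data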
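Assay system: Uncleavable procaspase-7 mutant enzyme; Input: 2 µM procaspase-7 mutant as dispensed; Also added: DEVD-pNA substrate; Medium: Zinc-free HEPES pH 7.4 with 300 mM NaCl, 0.01% Triton X-100; Timing: 1 h compound preincubation, 2 h substrate cleavage, 25 °C; Measured by: Epi-absorbance of released pNA at 405 nm, two timepoints.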
Yeast superoxide: yeast age-related superoxide inhibition as caloric restriction mimetic; S. cerevisiae aged cells, superoxide DHE fluorescence; stronger effect = lower value; superoxide response (% of plate mean), % at 10 µM; 330,000 tested, 0.18% active; AID 2690;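 active = superoxide response under a set limit, about three screen SD below normal, cut at about 65% in these data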;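 note: yeast aged for seven days with compound at 30 °C before DHE staining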
LANA-H2A inh: blocks KSHV LANA binding to histone H2A/H2B | Q9QR71 | cell-free LANA-H2A/H2B peptide, fluorescence polarization | inhibition, % (test concentration not listed) | 320,000 tested, 0.6% active | AID 2629; in the data active = inhibition mostly above about 10%, no sharp cut-off; inactive = mostly below about 6.7%
Numbers stand for hits; - = inactive; . = not tested or not shown; + = active, no number. In the library only some 1.2% were active in any assay of this set; here they are far more common.

SMILES	proCasp3 act	ARFGAP1 inhibitor	ASAP1 inh	procasp7 counter	Yeast superoxide	LANA-H2A inh
CCOC(=O)NC(NCC(O)c1ccccc1)(C(F)(F)F)C(F)(F)F (stereo not drawn)	-	-	-	-	-	-
COC(=O)CC#N	-	-	-	-	-	+
Cc1ccsc1/C=C(\C(=O)c1ccc(OC(C)C)cc1)c1nc2ccccc2o1	-	-	-	-	-	11.3
CC(=O)N1CCC(N2CCN(Cc3ccc(C)cc3)C(CCO)C2)CC1 (stereo not drawn)	-	-	-	-	-	76.9
COc1cccc(-c2nnc(NC(=O)c3ccc4ncsc4c3)o2)c1	-	-	-	-	-	-
CCOC(=O)C1(CCOC)CCN(Cc2nc(-c3cccs3)oc2C)CC1	-	-	-	-	-	-
CCCCN1C(=O)C(=O)c2cc(Cl)ccc21	-	-	-	-	-	+
COC(=O)C1=CN(c2ccc(C(C)(C)C)cc2)C(N)=C(C#N)C1c1ccc(OC)cc1 (stereo not drawn)	.	-	-	.	.	.
O=C(c1c[nH]c2ccccc12)N1CCOCC1	-	-	-	-	-	39.7
O=C(NC1CCCC1)C(c1ccccc1)N(C(=O)c1csnn1)c1ccccc1F (stereo not drawn)	-	-	-	-	-	-
CCOC(=O)C1CCN(C(=O)c2sc3nc(-c4ccc(F)cc4)cn3c2C)CC1	-	-	-	-	-	136.5
OCCC1CN(Cc2nc3ccccc3s2)CCN1CCc1ccccc1 (stereo not drawn)	-	-	-	-	-	-
Cc1nc(N)ncc1C(=O)Nc1ccccc1	-	-	-	-	-	-
CC(C)(C)c1ccc(Cn2nc(CC(=O)O)c3ccccc3c2=O)cc1	-	-	-	-	-	-
Cc1nn(C)c(Cl)c1/C=N/OC(=O)c1ccc(F)cc1	-	-	-	-	-	-
CC(c1ccccc1)n1c(CO)nc2ccccc21 (stereo not drawn)	-	-	-	-	-	-
CCNC(=O)N(C)[C@H]1C[C@@H](c2ccccc2)N(C(C)=O)C[C@H]1CO	.	-	-	.	.	.
CCN(CC)c1ccc(NC(=O)CCc2nnc3ccc(N4CCCC4)nn23)c(C)c1	-	-	-	-	-	28.8
COC(=O)CCN(C)CCC(=O)OC	-	-	-	-	-	-
COc1ccccc1-c1cc(C(=O)NCCN2CCOCC2)no1	-	-	-	-	-	15.5
CC(=O)Oc1c(Br)cc(N(C(C)=O)S(=O)(=O)c2ccccc2)c2ccccc12	-	-	-	-	-	-
Cc1c(NC(=O)c2cc(-c3cccs3)on2)c(=O)n(-c2ccccc2)n1C	-	.	.	-	-	174.6
COc1ccc2c(=O)c(-c3cnn(-c4ccccc4)c3)c(C)oc2c1	-	-	-	-	-	22.0
O=C(CNC(=O)N1CC(=O)Nc2ccccc21)NCCc1ccc(Cl)cc1	-	-	-	-	-	16.7
COCC(C)NC(=O)c1cc(-c2ccccc2OC)on1 (stereo not drawn)	-	-	-	-	-	21.3
SMILES	proCasp3 act	ARFGAP1 inhibitor	ASAP1 inh	procasp7 counter	Yeast superoxide	LANA-H2A inh
COC(=O)CSc1nnc2n(C3CCCCC3)c(=O)c3c4c(sc3n12)CCCC4	-	-	-	-	-	-
CN1CCN(c2ccccc2NC(=O)Cn2ncc3c([nH]c4ccccc43)c2=O)CC1	-	-	-	-	-	-
O=C(COC(=O)c1cncc(Br)c1)NCc1ccc(Cl)cc1	-	-	-	-	-	166.9
CC[n+]1c(C)sc2cc(C)ccc21	-	-	-	-	-	9.2
CCN(CC(=O)NC(C)(C)C)C(=O)CCl	-	-	-	-	-	-
COc1ccc(N2C(=O)CC(Nc3ccc(C(=O)O)cc3)C2=O)cc1OC (stereo not drawn)	-	-	-	-	-	-
O=C(Nc1ccc(CN2CCOCC2)cc1)c1ccc(-c2cccc([N+](=O)[O-])c2)o1	-	36.7	37.0	-	-	26.3
O=C(NCc1ccc(F)cc1)C1CCC(CNc2c(N3CCCCC3)c(=O)c2=O)CC1 (stereo not drawn)	-	-	-	-	63.5	-
COc1cc(C(=O)Nc2ccc(S(=O)(=O)Nc3ncccn3)cc2)c([N+](=O)[O-])cc1OC	-	-	-	-	-	-
COc1ccc(CCNC(=O)CS(=O)Cc2nc(-c3ccccc3Cl)oc2C)cc1OC (stereo not drawn)	-	-	-	-	-	17.0
COc1ccccc1C1CC(=O)Oc2cc(C)c(Cl)c(C)c21 (stereo not drawn)	-	-	-	-	-	.
CC(=O)OC[C@H]1O[C@H](C#Cc2ccc(C(C)(C)C)cc2)C=C[C@H]1OC(=O)Nc1ccccc1	.	-	-	.	.	.
CCC(C)[C@H]1CNC(=S)N1CCC12CC3CC(CC(C3)C1)C2 (stereo partly drawn)	-	-	-	-	-	16.2
Cc1ccc(Cl)cc1NC(=S)N(CCN(C)C)C(C)c1ccccn1 (stereo not drawn)	-	-	-	-	-	-
O=C(NC1CC1)c1ccc(-n2cccc2)cc1	-	-	-	-	-	99.4
CC(C)S(=O)(=O)c1cnc(-c2cccnc2)nc1N	-	-	-	-	-	-
CC(C)(C)OC(=O)N1CCC(C(=O)Nc2ccc(C(=O)N3CCCC3)cc2)CC1	.	-	-	.	.	.
CSCC[C@H](NC(=O)OC(C)(C)C)C(=O)N1CCC(C(=O)N[C@@H](C)C(=O)NC(C)c2ccccc2)CC1 (stereo partly drawn)	-	-	-	-	-	-
Cn1cccc1/C=C1\SC(=S)N(NC(=O)c2ccccc2)C1=O	-	-	-	-	-	+
CC1CCCCC1NC(=O)C1CCN(S(=O)(=O)N2CCOCC2)CC1 (stereo not drawn)	-	-	-	-	-	25.9
COc1ccc(-c2nc3ccccc3c(=O)n2CCCN2CCOCC2)cc1	-	-	-	-	-	15.9
CC(C)(C)OC[C@H](NC(=O)c1[nH]cnc1C(=O)Nc1ccccc1F)C(=O)OC(C)(C)C	.	-	-	.	.	.
Cc1ccccc1C(=O)c1c[nH]c(C(=O)N=CN(C)C)c1	-	-	-	-	-	-
